How the values were obtained:
[1] = Insulin absorption upon s.c. neck dosing in HFD and LFD rats; assay type: in vivo, Male Sprague Dawley rats; details: 12 nmol, HFD n = 22, LFD n = 10, p < 0.01
In short: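 Rats aged 33–34 weeks, fed a high-fat (60% fat to 22 weeks, then 45%) or low-fat (10% fat) diet from weaning, received 12 nmol test insulin (20 μL) s.c. in the neck. Sublingual-vein blood was drawn at 5, 15 and 60 min, and plasma levels were measured by luminescent oxygen channelling immunoassay. Each rat was dosed five times; mean ± SEM.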

[2] = assay type: in vivo, Male Sprague Dawley rats; details: anaesthetized rats, s.c. 20 μL insulin aspart/iomeprol 80/20; p < 0.001
In short: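 Male rats on a high-fat diet (60% fat from weaning to 22 weeks, then 45%) or a low-fat diet (10% fat), aged 36–38 weeks, were isoflurane-anaesthetized. They received 20 μL test insulin mixed 80/20 with iomeprol s.c. in the neck or flank. μCT scans ran to 13 min (neck) or 17 min (flank). Tail blood was taken at 5 and 15 min and measured by luminescent oxygen channelling immunoassay. Three (neck) or four (flank) repeats per rat; mean ± SEM.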

Question: For insulin aspart, which “area under the curve (AUC0–60 min), HFD compared with LFD group” value [1] is on record?
Answer: reduced

Question: And the “mean insulin concentration at 5 and 15 min, flank compared with neck dosing” value [2]?
Answer: significantly lower
